Consider 24 molecules from ChEMBL document CHEMBL1833791, “Synthesis and biological evaluation of α,β-unsaturated lactones as potent immunosuppressive agents” (Bioorg Med Chem Lett, 2011).

In experiment [1] the test system is Jurkat. The experiment can be described thus: Immunosuppressive activity in human Jurkat T cells assessed as inhibition of PMA-induced IL-2 production at 10 uM after 13 hrs by ELISA relative to control. The format is functional. Put shortly:
(§1)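 Jurkat T lymphocytes at 1 × 10^6 cells/mL were given compound at 1 μM or 10 μM final, then stimulated with 5 nM ionomycin plus 500 nM PMA for 13 h at 37 °C. Cells were spun down and supernatant IL-2 was measured by sandwich ELISA (anti-human IL-2 capture, biotinylated anti-human IL-2 detection). Values are % inhibition versus DMSO negative control, from at least three experiments.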

Experiment [2] concerns Jurkat. The experiment can be described thus: Immunosuppressive activity in human Jurkat T cells assessed as inhibition of PMA-induced IL-2 production at 1 uM after 13 hrs by ELISA relative to control. The format is functional. Put shortly: as §1
Experiment [3] has as its system Jurkat. The experiment can be described thus: Immunosuppressive activity in human Jurkat T cells assessed as inhibition of PMA-induced IL-2 production after 13 hrs by ELISA. It counts as functional, cell-based. On the technique in general: An ELISA detects its analyte on a solid surface through an enzyme-linked reagent.

The source made the active and inactive calls. The rule behind the calls is not given here.

Take `COc1ccccc1C1CC=CC(=O)O1` (centres undefined): the inhibition (commonly the change of the read-out against control, counted positive when it falls) at 10 µM in experiment [1] turned out to be 89.2%. In addition, the inhibition at 1 µM in experiment [2] amounted to 11%.

With `O=C1C=CCC(c2cccc3ccccc23)O1` (centres undefined), in experiment [1], the inhibition at 10 µM amounted to 100%. Also, the inhibition at 1 µM in experiment [2] is 72.5%.

For `O=C1C=CCC(Cc2ccc3ccccc3c2)O1` (centres undefined), the inhibition at 10 µM in experiment [1] was 100%. For the same molecule, in experiment [2], the inhibition at 1 µM stood at 67.7%. Moreover, the IC50 (commonly the concentration that gives 50% inhibition) in experiment [3] was determined as 396 nM.

On to `O=C1C=CCC(c2ccnc3ccccc23)O1` (centres undefined), for which the inhibition at 10 µM in experiment [1] is 100%. Further, the inhibition at 1 µM in experiment [2] worked out at 27.8%.

As for `Cc1ccc(C2CC=CC(=O)O2)cc1` (centres undefined), in experiment [1], the inhibition at 10 µM worked out at 80.6%. In addition, the inhibition at 1 µM in experiment [2] came to 89%. For the same molecule, the IC50 in experiment [3] came out at 142 nM.

Take `O=C1C=CCC(c2ccccc2)O1` (centres undefined): the inhibition at 10 µM in experiment [1] worked out at 82.6%. In addition, the inhibition at 1 µM in experiment [2] was 89.7%. The IC50 in experiment [3] is 166 nM.

As for `O=C1C=CCC(c2ccc(OCc3ccccc3)cc2)O1` (centres undefined), the inhibition at 10 µM in experiment [1] was 98.9%. Further, the inhibition at 1 µM in experiment [2] worked out at 28%.

In the case of `O=C1C=CCC(CC23CC4CC(CC(C4)C2)C3)O1` (centres undefined), in experiment [1], the inhibition at 10 µM was 100%. For the same molecule, the inhibition at 1 µM in experiment [2] worked out at 57.4%. In addition, the IC50 in experiment [3] was determined as 1570 nM.

In the case of `O=C1C=CCC(c2cc3ccccc3o2)O1` (centres undefined), the inhibition at 10 µM in experiment [1] was found to be 100%. Besides, in experiment [2], the inhibition at 1 µM was determined as 100%. Besides, the IC50 in experiment [3] is 66.9 nM.

Consider `O=C1C=CCC(/C=C/c2ccccc2)O1` (centres undefined), for which, in experiment [1], the inhibition at 10 µM was 90.1%. The inhibition at 1 µM in experiment [2] amounted to 12.7%.

As to `COc1ccc(C2CC=CC(=O)O2)cc1` (centres undefined), in experiment [1], the inhibition at 10 µM was 87.2%. The inhibition at 1 µM in experiment [2] amounted to 39.8%.

Regarding `O=C1C=CCC(c2ccsc2)O1` (centres undefined), the inhibition at 10 µM in experiment [1] was determined as 46.2%. Further, in experiment [2], the inhibition result is “inactive”.

As for `Cc1cccc(C2CC=CC(=O)O2)c1` (centres undefined), in experiment [1], the inhibition at 10 µM was 64.5%. Besides, the inhibition at 1 µM in experiment [2] is 47.9%.

In the case of `O=C1C=CCC(c2csc3ccccc23)O1` (centres undefined), in experiment [1], the inhibition at 10 µM was determined as 100%. For the same molecule, the inhibition at 1 µM in experiment [2] is 77.1%. Also, in experiment [3], the IC50 was determined as 908 nM.

Consider `Cc1ccc(C2CC=CC(=O)O2)c2ccccc12` (centres undefined), for which the inhibition at 10 µM in experiment [1] turned out to be 100%. For the same molecule, the inhibition at 1 µM in experiment [2] is 57.4%.

In the case of `Cc1ccc2ccccc2c1C1CC=CC(=O)O1` (centres undefined), the inhibition at 10 µM in experiment [1] stood at 75.5%. In addition, the inhibition at 1 µM in experiment [2] was determined as 6.4%.

With `O=C1C=CCC(c2ccc3ccccc3c2)O1` (centres undefined), the inhibition at 10 µM in experiment [1] was 97.2%. Further, in experiment [2], the inhibition at 1 µM amounted to 37.5%.

For `O=C1C=CCC(c2cccs2)O1` (centres undefined), the inhibition at 10 µM in experiment [1] was 59.6%. For the same molecule, the inhibition entry in experiment [2] is “inactive”.

On to `O=C1C=CCC(c2ccco2)O1` (centres undefined), for which the inhibition at 10 µM in experiment [1] worked out at 21.7%. The inhibition result in experiment [2] is “inactive”.

Regarding `O=C1C=CCC(c2cnc3ccccc3c2)O1` (centres undefined), in experiment [1], the inhibition at 10 µM is 98.7%. Further, the inhibition at 1 µM in experiment [2] turned out to be 41.5%.

`O=C1C=CCC(C(c2ccccc2)c2ccccc2)O1` (centres undefined): the inhibition at 10 µM in experiment [1] is 89.2%. Besides, in experiment [2], the inhibition at 1 µM came out at 18.7%.

`O=C1C=CCC(c2ccoc2)O1` (centres undefined): the inhibition entry in experiment [1] and in experiment [2] was “inactive” throughout.

With `Cc1ccccc1C1CC=CC(=O)O1` (centres undefined), the inhibition at 10 µM in experiment [1] is 86.1%. Further, the inhibition at 1 µM in experiment [2] is 15.2%.

Turning to `COc1cccc(C2CC=CC(=O)O2)c1` (centres undefined), the inhibition at 10 µM in experiment [1] is 90.4%. In experiment [2], the inhibition entry is “inactive”.
